Bioassay records: PubChem, several laboratories
Beta2AR agonist = agonists of human beta-2 adrenergic receptor inducing internalization; 340,000 tested, 0.43% active; response, % (concentration not given with the values); Am2.2-beta2AR cells, FAP receptor internalization, flow cytometry;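 active = response above a set limit, near 3 SD of response in nonfluorescent compounds, cut at about 42% in these data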
TLR4-MyD88 BLA = blocks binding of human TLR4 to MyD88. O00206+Q99836. HeLa CL3-4 TLR4/MyD88 BLA complementation, FRET ratio. inhibition, % at 8.4 µM. 200,000 tested, 0.18% active. AID 861; in the data active = inhibition above about 25%
NOD2 RIPK2 PPI = inhibitors of human NOD2-RIPK2 interaction. 360,000 tested, 0.38% active. CHO BLA complementation NOD2-RIPK2, CCF4 ratio. AID 624267. inhibition, % at 4.98 µM. O43353; in the data active = inhibition above about 21%
Target sequence (O43353 whole entry, looked up): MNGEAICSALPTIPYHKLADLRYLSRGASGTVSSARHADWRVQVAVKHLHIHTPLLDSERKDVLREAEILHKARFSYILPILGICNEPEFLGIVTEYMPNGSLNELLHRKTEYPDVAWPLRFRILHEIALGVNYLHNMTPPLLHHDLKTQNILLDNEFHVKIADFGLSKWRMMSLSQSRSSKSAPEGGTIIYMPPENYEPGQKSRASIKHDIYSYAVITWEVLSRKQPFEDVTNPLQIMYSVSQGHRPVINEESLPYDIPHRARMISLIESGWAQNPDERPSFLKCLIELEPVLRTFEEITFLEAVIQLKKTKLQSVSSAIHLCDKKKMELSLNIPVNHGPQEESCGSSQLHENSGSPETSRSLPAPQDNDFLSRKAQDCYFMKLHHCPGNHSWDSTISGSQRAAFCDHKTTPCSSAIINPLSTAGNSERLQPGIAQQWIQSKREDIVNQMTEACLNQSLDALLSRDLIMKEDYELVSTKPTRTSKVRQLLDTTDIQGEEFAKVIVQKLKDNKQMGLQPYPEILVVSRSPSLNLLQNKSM
TLR9-MyD88 block = blocks human TLR9 binding to MyD88; CHO BLA complementation TLR9-MyD88, CCF4 FRET ratio; inhibition, % at 4.98 µM; 340,000 tested, 0.21% active; AID 504734;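 active = inhibition above the mean over all tested compounds plus 3 SD, cut at about 21% in these data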
Dynein cargo inh = dynein cargo transport inhibition; 3617.4 mouse cells, GR-EGFP nuclear translocation imaging; test concentration mostly 20 µM; stimulated with dexamethasone, 1 µM; active compounds read low; z-score, hits read low; 220,000 tested, 0.47% active; AID 1381;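 active = plate z-score of nuclear minus cytoplasmic receptor signal below a set negative limit, without overly bright fluorescence or cell loss, cut at about -3.5 in these data, passing the limit was not always enough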;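 also: z-score of nuclear minus cytoplasmic ring GR-EGFP intensity difference per well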
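medium = tetracycline-free induction medium containing charcoal-stripped FBS | probe or stimulus = dexamethasone, 1.0 µM final | timing = 48 h induction, then 1 h compound, then 30 min agonist, 37 °C | detection = automated 10x imaging of fixed Hoechst-stained cells | read-out basis = nuclear versus cytoplasmic GR-EGFP signal, averaged per well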
ABHD5-PLIN5 inh = ABHD5-PLIN5 protein interaction inhibition | inhibition, % at 4 µM | AID 602281 | 360,000 tested, 0.78% active | Split G. princeps luciferase complementation, luminescence, 4 h;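 active = inhibition above the mean inhibition across every tested compound plus 3 SD, cut at about 22% in these data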
ABHD5 PLIN5 conf = confirmation of human ABHD5-PLIN5 interaction inhibitors. shares compounds with ABHD5-PLIN5 inh. biochemical ABHD5-PLIN5 interaction, luminescence. inhibition, % at 4 µM. 2,200 tested, 67% active. AID 651612; in the data active = inhibition above about 23%
HNF4 split-luc = HNF4 split-luciferase signal hit, counter-screen; inhibition, % at 4 µM; HNF4 dimerization, luminescence, biochemical; shares compounds with ABHD5-PLIN5 inh; 2,200 tested, 77% active;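 active = mean inhibition across replicate wells exceeding the computed hit threshold, cut at about 13% in these data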;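 also: light from luciferase halves that rejoin when HNF4 fusion proteins dimerize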
Numbers stand for hits; 0 = inactive; - = not tested or not shown; ! = not active in a repeat. Rows were chosen to be rich in hits. Some 1.6% of all compounds tested hit in one or more screens of this group.

SMILES | Beta2AR agonist | TLR4-MyD88 BLA | NOD2 RIPK2 PPI | TLR9-MyD88 block | Dynein cargo inh | ABHD5-PLIN5 inh | ABHD5 PLIN5 conf | HNF4 split-luc
CC(CCN1CC1)=NNC(=O)Nc1cccc2ccccc12 | 0 | - | 0 | 0 | - | 0 | - | -
CCc1ccc(N2C(=O)CC(=O)NC2=O)cc1 | 0 | - | 0 | 0 | - | 23.8 | 0 | 15.5
O=C(O)Cn1cc(/C=C2\C(=O)NC(=O)N(Cc3ccco3)C2=O)c2ccccc21 | 0 | 0 | 0 | 0 | 0 | 0 | - | -
COc1cccc(N2C(=O)CC(=O)NC2=O)c1 | 0 | 0 | 0 | 0 | 0 | 27.3 | 0 | 31.8
O=c1[nH]c(=O)n(CC2CCCO2)c(O)c1/C=C1\C=Nc2ccccc21 (stereo unspecified) | 0 | 0 | 0 | 0 | 0 | 26.6! | 0 | 18.0
CCNC(=S)N(C)CCc1cc2c(c(OC)c1C=C1C(=O)N(C)C(=O)N(C)C1=O)OCO2 | 0 | - | 0 | - | 0 | 29.2 | 0 | 18.2
C=CCNC(=S)/N=C/c1c(O)[nH]c(=O)[nH]c1=O | 0 | 0 | 0 | 0 | 0 | 28.3 | 0 | 0
O=c1[nH]c(O)c(/C=C2\C=NN=C2c2ccccc2)c(=O)[nH]1 | 0 | 0 | 0 | 0 | 0 | 30.3 | 61.9 | 63.4
NC(=S)/N=C/c1c(O)[nH]c(=O)[nH]c1=O | 0 | 0 | 0 | 0 | 0 | 0 | - | -
COc1ccc(CN2CCN(C(=O)Cc3ccccc3)CC2)cc1Br | 0 | - | 0 | 0 | - | 0 | - | -
C=CCNC(=S)N1Cc2ccccc2-n2nncc2C1 | - | - | 0 | 0 | - | 0 | - | -
O=C(O)CCn1cc(C=C2C(=O)NC(=O)NC2=O)c(-c2ccc(Br)cc2)n1 | 0 | 0 | 0 | 0 | 0 | 24.5 | 68.8 | 70.5
COc1ccccc1N1C(=O)CC(=O)NC1=O | 0 | - | 0 | 0 | - | 26.7 | 0 | 35.8
CCN1C(=O)NC(=O)/C(=C\c2cn(CC(=O)N3CCCCC3)c3ccccc23)C1=O | 0 | - | 0 | 0 | - | 26.1 | 0 | 20.2
CC1CC(C)CN(C(=O)COC(=O)c2cn(C)c3ccccc23)C1 (stereo unspecified) | 0 | - | 0 | 0 | - | 0 | - | -
O=C1CC(=O)N(c2ccc(Cl)cc2)C(=O)N1 | 0 | - | 0 | 0 | - | 0 | - | -
COC(=O)C1=C(c2ccc(OC)c(OC)c2)C[C@@H]2CC[C@H]1N2C(=O)N1CCCC1 | 0 | - | 0 | 0 | - | 0 | - | -
Cc1ccccc1N1C(=O)CC(=O)NC1=O | 0 | 0 | 0 | 0 | 0 | 0 | - | -
CCN1C(=O)NC(=O)/C(=C\c2cn(CC(=O)N3CCCC3)c3ccccc23)C1=O | 0 | - | 0 | 0 | - | 25.4 | 24.1 | 25.6
O=c1[nH]c(O)c(C=Nc2ccc(Cl)c(C(F)(F)F)c2)c(=O)[nH]1 | 0 | - | 0 | 0 | - | 0 | - | -
Cc1ccc(OP2(=O)Nc3cc(C)c(C)cc3S2)cc1 (stereo unspecified) | 0 | - | 0 | 0 | - | 0 | - | -
COC(=O)Cn1cc(/C=C2\C(=O)NC(=O)N(c3ccccc3)C2=O)c2ccccc21 | 0 | - | 0 | 0 | - | 24.3 | 43.6 | 37.9
CCOc1cccc(N2C(=O)CC(=O)NC2=O)c1 | 0 | 0 | 0 | 0 | 0 | 0 | - | -
Cc1ccc(N2C(=O)NC(=O)/C(=C\c3cn(CC(=O)O)c4ccccc34)C2=O)cc1 | 0 | - | 0 | 0 | - | 26.7 | 25.0 | 18.9
c1ccc(N2[C@@H]3CC[C@H]2c2ccncc2C3)cc1 | - | - | 0 | - | - | 0 | - | -
SMILES | Beta2AR agonist | TLR4-MyD88 BLA | NOD2 RIPK2 PPI | TLR9-MyD88 block | Dynein cargo inh | ABHD5-PLIN5 inh | ABHD5 PLIN5 conf | HNF4 split-luc
C=CCNC(=O)c1c(N)n(Cc2ccco2)c2nc3ccccc3nc12 | 0 | 0 | 0 | 0 | 0 | 36.0 | 50.3 | 65.9
COc1c(/C=C2/C(=O)NC(=O)N(C)C2=O)c(CCN(C)C(=O)c2ccccc2)cc2c1OCO2 | 0 | - | 0 | 0 | - | 0 | - | -
CNC(=S)N(C)CCc1cc2c(c(OC)c1/C=C1/C(=O)NC(=O)N(C)C1=O)OCO2 | 0 | - | 0 | 0 | 0 | 35.5 | 0 | 18.1
C=CCn1c(O)c(C(C)=Nc2cccc(C(F)(F)F)c2)c(=O)[nH]c1=O | 0 | - | 0 | 0 | 0 | 97.9 | 0 | 18.0
CC1=CP(=O)(Oc2ccc([N+](=O)[O-])cc2)CC1 (stereo unspecified) | - | - | 0 | 0 | - | 0 | - | -
O=[N+]([O-])c1cc(-c2ccc([As](=O)(O)O)cc2)ccc1[As](=O)(O)O | - | - | - | - | 0 | - | - | -
